Assay results reported in ChEMBL document CHEMBL3352165 (Eur J Med Chem, 2014).
pIC50: −log10 of the molar value. Calls of active or inactive are those of the source. No cut-off for these calls is given here.

Tests used:
BT-474 [1] = experiment: Induction of cell cycle arrest in human BT474 cells assessed as accumulation at G1 phase at 10 uM incubated for 12 hrs by propidium iodide staining based flow cytometry (reference value: 67%); type: functional
[2] = Cytotoxicity against human SKBR3 cells assessed as inhibition of cell growth after 72 hrs by sulforhodamine B assay; type: functional, cell-based; conditions: SK-BR-3, 72 h
How it was run: (§1)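 Cells grown in RPMI-1640 with 5% FBS and plated at 5.0×10^4/ml. Next day exposed to 0.5–5000 ng/ml for 3 days. Survival read by sulforhodamine B staining. IC50 taken from growth curves; mean of at least three determinations.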

[3] = Cmax in Beagle dog at 240 mg/kg, po dosed for 14 days by LC/MS/MS method; type: ADME, organism-based, Canis lupus familiaris; parameters: dose 240 mg/kg, route oral; conditions: in vivo
How it was run: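 Beagle dogs (n = 6) dosed by oral gavage at 240 mg/kg daily for 14 consecutive days. Blood taken predose and at 0.25–24 h on days 1 and 14, plasma stored at −20 °C, analysed by validated LC/MS/MS. Half-life and AUC by model-independent methods; Cmax and MRT read from concentration–time data.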

[4] = biological target: T1, Vascular endothelial growth factor receptor 2 (Homo sapiens, UniProt P35968); experiment: Inhibition of KDR (unknown origin) by ELISA method
How it was run: (§2)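 Phosphotyrosine ELISA with purified kinase (20 ng) and 5 µM ATP in buffer (50 mM HEPES pH 7.4, 20 mM MgCl2, 0.1 mM MnCl2, 0.2 mM Na3VO4, 1 mM DTT), 1 h at 37 °C, DMSO ≤1%. Detection by PY99 antibody, then HRP anti-mouse IgG with o-phenylenediamine, A490. IC50 by Logit from at least three independent tests.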

BT-474 [5] = experiment: Induction of cell cycle arrest in human BT474 cells assessed as accumulation at G1 phase at 0.001 uM incubated for 12 hrs by propidium iodide staining based flow cytometry (reference value: 67%); type: functional
BT-474 [6] = experiment: Induction of cell cycle arrest in human BT474 cells assessed as accumulation at G1 phase at 0.1 uM incubated for 12 hrs by propidium iodide staining based flow cytometry (reference value: 67%); type: functional
BT-474 [7] = experiment: Induction of cell cycle arrest in human BT474 cells assessed as accumulation at G1 phase at 0.01 uM incubated for 12 hrs by propidium iodide staining based flow cytometry (reference value: 67%); type: functional
cells = conditions: Homo sapiens, SK-OV-3, 72 h
[8] = biological target: Mast/stem cell growth factor receptor Kit (Homo sapiens, UniProt P10721); experiment: Inhibition of c-KIT (unknown origin) by ELISA method; how it was run: as §2
MCF7 = experiment: Cytotoxicity against human MCF7 cells assessed as inhibition of cell growth after 72 hrs by sulforhodamine B assay; type: functional, cell-based; conditions: MCF7, 72 h; how it was run: as §1
[9] = AUC (0 to 24 hrs) in Beagle dog at 240 mg/kg, po administered as single dose measured after 0.25 to 24 hrs post dose by LC/MS/MS method; type: ADME, organism-based, Canis lupus familiaris; parameters: time < 24 hr, dose 240 mg/kg, route oral; conditions: plasma
How it was run: (§3)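 Single oral gavage of 240 mg/kg to beagle dogs (n = 6). Blood sampled at 0.25–24 h, kept on ice, centrifuged within 1 h (1000 × g, 4 °C, 15 min), plasma stored at −20 °C. Drug quantified by validated LC/MS/MS. AUC0–24 from non-compartmental analysis; Cmax and MRT taken directly from concentration–time data.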

[10] = Tmax in Beagle dog at 240 mg/kg, po administered as single dose measured after 0.25 to 24 hrs post dose by LC/MS/MS method; type: ADME, organism-based, Canis lupus familiaris; parameters: dose 240 mg/kg, route oral; conditions: in vivo
How it was run: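 Beagle dogs (n = 6), single oral gavage dose of 240 mg/kg. Plasma levels measured by validated LC/MS/MS. Tmax read directly from the concentration-time data.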

[11] = Tmax in Beagle dog at 240 mg/kg, po dosed for 14 days by LC/MS/MS method; type: ADME, organism-based, Canis lupus familiaris; parameters: dose 240 mg/kg, route oral; conditions: in vivo
How it was run: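 Beagle dogs (n = 6) given 240 mg/kg daily by oral gavage for 14 consecutive days. On days 1 and 14, blood taken predose and at 0.25–24 h post-dose. Plasma held at -20 °C, then quantified by validated LC/MS/MS. Tmax taken directly from the plasma concentration-time data.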

BT-474 [12] = experiment: Induction of apoptosis in human BT474 cells at 10 uM incubated for 12 hrs by propidium iodide staining based flow cytometry (reference value: 1%); type: functional
[13] = Cmax in Beagle dog at 240 mg/kg, po administered as single dose measured after 0.25 to 24 hrs post dose by LC/MS/MS method; type: ADME, organism-based, Canis lupus familiaris; parameters: dose 240 mg/kg, route oral; conditions: in vivo; how it was run: as §3
BT-474 [14] = experiment: Induction of apoptosis in human BT474 cells at 1 uM incubated for 12 hrs by propidium iodide staining based flow cytometry (reference value: 1%); type: functional
[15] = biological target: T1, Vascular endothelial growth factor receptor 2; experiment: Inhibition of KDR phosphorylation (unknown origin) expressed in human HUVEC at 0.001 to 1 uM incubated for 2 hrs by Western blot method; type: cell-based
How it was run: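 Cells grown to half-confluence and serum-starved 24 h, then treated 2 h at 0.001, 0.01, 0.1 and 1 µM. Afterwards stimulated at 37 °C with 20 ng/ml SCF-1, PDGF-BB or VEGF as appropriate to the receptor. Phosphorylation assessed by western blot.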

BT-474 [16] = experiment: Induction of cell cycle arrest in human BT474 cells assessed as accumulation at S phase at 0.1 uM incubated for 12 hrs by propidium iodide staining based flow cytometry (reference value: 19%); type: functional
[17] = biological target: Epidermal growth factor receptor (Homo sapiens, UniProt P00533); conditions: A-431, 0.001 to 1 uM
MDA-MB-231 = experiment: cells; conditions: Homo sapiens, MDA-MB-231, 72 h
BT-474 [18] = experiment: Induction of apoptosis in human BT474 cells at 0.001 uM incubated for 12 hrs by propidium iodide staining based flow cytometry (reference value: 1%); type: functional
BT-474 [19] = experiment: Induction of cell cycle arrest in human BT474 cells assessed as accumulation at S phase at 0.001 uM incubated for 12 hrs by propidium iodide staining based flow cytometry (reference value: 19%); type: functional
BT-474 [20] = experiment: Induction of apoptosis in human BT474 cells at 0.1 uM incubated for 12 hrs by propidium iodide staining based flow cytometry (reference value: 1%); type: functional
[21] = Mean residence time in Beagle dog at 240 mg/kg, po administered as single dose measured after 0.25 to 24 hrs post dose by LC/MS/MS method; type: ADME, organism-based, Canis lupus familiaris; parameters: dose 240 mg/kg, route oral; conditions: in vivo; how it was run: as §3
A-431 = experiment: Cytotoxicity against human A431 cells assessed as inhibition of cell growth after 72 hrs by sulforhodamine B assay; type: functional, cell-based; conditions: A-431, 72 h; how it was run: as §1
BT-474 [22] = experiment: Induction of cell cycle arrest in human BT474 cells assessed as accumulation at G2/M phase at 0.01 uM incubated for 12 hrs by propidium iodide staining based flow cytometry (reference value: 14%); type: functional
MRC5 = experiment: cells; conditions: Homo sapiens, MRC5, 72 h
MDA-MB-453 = experiment: cells; conditions: Homo sapiens, MDA-MB-453, 72 h
BT-474 [23] = experiment: Induction of cell cycle arrest in human BT474 cells assessed as accumulation at G1 phase at 1 uM incubated for 12 hrs by propidium iodide staining based flow cytometry (reference value: 67%); type: functional

T1 sequence (P35968 whole entry): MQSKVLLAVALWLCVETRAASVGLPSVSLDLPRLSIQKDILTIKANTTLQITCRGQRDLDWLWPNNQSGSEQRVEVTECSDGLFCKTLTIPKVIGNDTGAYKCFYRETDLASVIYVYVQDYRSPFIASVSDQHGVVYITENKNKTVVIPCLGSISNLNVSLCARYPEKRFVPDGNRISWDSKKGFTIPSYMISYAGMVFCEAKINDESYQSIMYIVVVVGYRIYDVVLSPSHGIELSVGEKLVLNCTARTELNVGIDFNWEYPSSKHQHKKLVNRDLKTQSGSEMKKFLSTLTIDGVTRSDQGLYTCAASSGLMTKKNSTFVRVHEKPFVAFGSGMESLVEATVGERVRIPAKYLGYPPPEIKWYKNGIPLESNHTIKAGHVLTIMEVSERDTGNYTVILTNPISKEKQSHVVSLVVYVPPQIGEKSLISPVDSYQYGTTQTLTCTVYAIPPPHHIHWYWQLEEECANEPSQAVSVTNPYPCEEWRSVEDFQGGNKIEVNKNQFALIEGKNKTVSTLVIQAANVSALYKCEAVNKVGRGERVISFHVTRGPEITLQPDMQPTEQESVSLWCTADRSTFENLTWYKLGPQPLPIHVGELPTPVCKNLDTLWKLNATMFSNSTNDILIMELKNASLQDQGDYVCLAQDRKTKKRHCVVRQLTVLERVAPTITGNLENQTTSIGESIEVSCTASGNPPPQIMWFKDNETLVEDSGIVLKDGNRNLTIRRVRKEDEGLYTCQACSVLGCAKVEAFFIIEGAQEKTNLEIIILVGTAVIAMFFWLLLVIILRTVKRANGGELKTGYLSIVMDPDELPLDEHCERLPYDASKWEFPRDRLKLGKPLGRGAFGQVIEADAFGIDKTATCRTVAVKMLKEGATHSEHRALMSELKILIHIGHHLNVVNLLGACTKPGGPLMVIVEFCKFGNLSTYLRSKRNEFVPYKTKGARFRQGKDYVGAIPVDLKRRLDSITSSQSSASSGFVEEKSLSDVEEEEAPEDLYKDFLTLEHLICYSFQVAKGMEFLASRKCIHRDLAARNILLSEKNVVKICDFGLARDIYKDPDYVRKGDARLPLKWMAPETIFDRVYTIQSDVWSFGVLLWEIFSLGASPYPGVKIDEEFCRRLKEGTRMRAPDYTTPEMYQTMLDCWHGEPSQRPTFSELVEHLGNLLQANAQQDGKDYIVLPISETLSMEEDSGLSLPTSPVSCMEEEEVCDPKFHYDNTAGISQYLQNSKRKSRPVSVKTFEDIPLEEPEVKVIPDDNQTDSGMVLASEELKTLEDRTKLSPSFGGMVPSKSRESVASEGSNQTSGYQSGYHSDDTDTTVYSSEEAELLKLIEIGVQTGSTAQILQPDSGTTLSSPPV
Epidermal growth factor receptor, sequence (P00533 whole entry): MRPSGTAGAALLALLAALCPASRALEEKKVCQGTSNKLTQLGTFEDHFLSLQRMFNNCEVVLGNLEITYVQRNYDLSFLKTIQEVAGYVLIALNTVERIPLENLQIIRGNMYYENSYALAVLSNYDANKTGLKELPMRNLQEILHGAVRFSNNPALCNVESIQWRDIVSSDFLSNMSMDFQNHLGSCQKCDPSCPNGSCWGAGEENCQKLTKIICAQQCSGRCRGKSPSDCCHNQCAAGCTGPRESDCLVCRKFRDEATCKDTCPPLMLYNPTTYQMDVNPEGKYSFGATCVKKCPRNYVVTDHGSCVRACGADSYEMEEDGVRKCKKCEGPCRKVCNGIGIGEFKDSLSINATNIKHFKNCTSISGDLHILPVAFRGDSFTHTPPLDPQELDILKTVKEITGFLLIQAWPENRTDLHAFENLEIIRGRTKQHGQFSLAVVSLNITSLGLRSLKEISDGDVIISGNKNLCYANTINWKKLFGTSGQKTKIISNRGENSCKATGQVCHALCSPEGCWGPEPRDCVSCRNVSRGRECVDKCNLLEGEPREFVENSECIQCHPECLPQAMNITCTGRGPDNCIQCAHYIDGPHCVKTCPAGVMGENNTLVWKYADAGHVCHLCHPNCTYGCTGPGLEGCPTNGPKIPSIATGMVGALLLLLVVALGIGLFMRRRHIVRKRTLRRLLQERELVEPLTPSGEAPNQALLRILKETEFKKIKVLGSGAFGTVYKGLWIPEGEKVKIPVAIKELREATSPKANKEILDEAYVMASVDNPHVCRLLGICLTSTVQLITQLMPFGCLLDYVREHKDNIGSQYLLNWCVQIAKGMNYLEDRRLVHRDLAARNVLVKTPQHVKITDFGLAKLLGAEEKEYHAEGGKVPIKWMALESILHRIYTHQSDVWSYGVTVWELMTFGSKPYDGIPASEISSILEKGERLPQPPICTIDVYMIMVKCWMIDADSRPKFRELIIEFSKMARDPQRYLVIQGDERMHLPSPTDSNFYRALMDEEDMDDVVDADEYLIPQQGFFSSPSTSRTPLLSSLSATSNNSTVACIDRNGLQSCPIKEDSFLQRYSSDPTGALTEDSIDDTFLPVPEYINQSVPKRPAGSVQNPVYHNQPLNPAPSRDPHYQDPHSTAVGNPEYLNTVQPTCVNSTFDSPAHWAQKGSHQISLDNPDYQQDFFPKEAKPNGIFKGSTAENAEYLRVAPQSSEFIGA
Mast/stem cell growth factor receptor Kit, sequence (P10721 whole entry): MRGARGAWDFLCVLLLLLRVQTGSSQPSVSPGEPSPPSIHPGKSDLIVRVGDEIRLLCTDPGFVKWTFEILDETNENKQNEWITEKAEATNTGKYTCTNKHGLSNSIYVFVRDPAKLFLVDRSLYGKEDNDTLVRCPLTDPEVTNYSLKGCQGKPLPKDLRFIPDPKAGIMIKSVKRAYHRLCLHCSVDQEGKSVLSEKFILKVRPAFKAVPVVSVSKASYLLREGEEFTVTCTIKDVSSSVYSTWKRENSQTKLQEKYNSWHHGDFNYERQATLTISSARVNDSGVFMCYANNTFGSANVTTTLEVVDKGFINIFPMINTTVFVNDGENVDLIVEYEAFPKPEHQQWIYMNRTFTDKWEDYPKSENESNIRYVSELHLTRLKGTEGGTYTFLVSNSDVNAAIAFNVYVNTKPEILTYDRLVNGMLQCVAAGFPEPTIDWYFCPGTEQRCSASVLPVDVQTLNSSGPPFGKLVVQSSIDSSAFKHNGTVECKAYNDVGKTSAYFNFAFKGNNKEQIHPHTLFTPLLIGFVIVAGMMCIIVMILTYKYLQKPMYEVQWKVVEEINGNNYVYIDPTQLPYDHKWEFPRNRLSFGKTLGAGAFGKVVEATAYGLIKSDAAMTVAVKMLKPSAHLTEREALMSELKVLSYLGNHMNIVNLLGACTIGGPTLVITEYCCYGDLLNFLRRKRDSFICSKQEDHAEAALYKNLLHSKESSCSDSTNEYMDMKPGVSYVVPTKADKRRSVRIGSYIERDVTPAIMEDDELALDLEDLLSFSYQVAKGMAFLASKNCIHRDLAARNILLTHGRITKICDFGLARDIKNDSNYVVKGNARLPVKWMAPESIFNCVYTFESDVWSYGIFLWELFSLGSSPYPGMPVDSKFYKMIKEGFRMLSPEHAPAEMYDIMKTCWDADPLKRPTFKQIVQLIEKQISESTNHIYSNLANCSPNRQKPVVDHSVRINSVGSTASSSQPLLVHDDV

CN(C)[C@H](CS(C)(=O)=O)c1ccc(-c2ccc3ncnc(Nc4ccc(OCc5cccc(F)c5)c(Cl)c4)c3c2)o1
Activity (BT-474 [1]): 80% | pIC50 [2]: 7.74 | Cmax [3]: 2900 ng/mL | pIC50 [4]: < 3.70 | Activity (BT-474 [5]): 70% | Activity (BT-474 [6]): 84% | Activity (BT-474 [7]): 77% | pIC50 (cells): 6.36 | pIC50 [8]: < 3.70 | pIC50 (MCF7): 5.25 | AUC(0-t) at 24 h [9]: 29800 ng·h/mL | Tmax [10]: 4 h | Tmax [11]: 4.5 h | Activity (BT-474 [12]): 11% | Cmax [13]: 3100 ng/mL | Activity (BT-474 [14]): 5% | inhibition [15]: inactive | Activity (BT-474 [16]): 5% | inhibition [17]: Dose-dependent effect | pIC50 (MDA-MB-231): 4.02 | Activity (BT-474 [18]): 1% | Activity (BT-474 [19]): 16% | Activity (BT-474 [20]): 4% | MRT [21]: 6.1 h | pIC50 (A-431): 6.20 | Activity (BT-474 [22]): 14% | pIC50 (MRC5): < 4.00 | pIC50 (MDA-MB-453): 6.59 | Activity (BT-474 [23]): 82%
